The values that follow come from ChEMBL document CHEMBL4138297, “N-Leucinyl Benzenesulfonamides as Structurally Simplified Leucyl-tRNA Synthetase Inhibitors” (ACS Med Chem Lett, 2018).

As usually defined, the IC50 is the concentration that gives 50% inhibition. As usually defined, the Kd is the equilibrium constant for the complex coming apart. Read a high Kd as weaker binding. In general, MIC refers to the lowest concentration that inhibits growth of the organism. A low value points to inhibition by little substance.

The target of assay [1] is T1, Leucine--tRNA ligase, cytoplasmic (Homo sapiens, UniProt Q9P2J5). Kind of assay: Inhibition of human LeuRS assessed as reduction in ATP consumption.
The target in assay [2] is T2, Leucine--tRNA ligase (Escherichia coli (strain K12), UniProt P07813). Kind of assay: Displacement of IK-698 from Escherichia coli LeuRS by isothermal titration calorimetric calorimetry. In general terms: ITC needs no label: the signal is the heat of the interaction.
For assay [3], the target named is T3, Leucine--tRNA ligase (Staphylococcus aureus (strain NCTC 8325), UniProt Q2FXH2).
T3 sequence (Q2FXH2 whole entry): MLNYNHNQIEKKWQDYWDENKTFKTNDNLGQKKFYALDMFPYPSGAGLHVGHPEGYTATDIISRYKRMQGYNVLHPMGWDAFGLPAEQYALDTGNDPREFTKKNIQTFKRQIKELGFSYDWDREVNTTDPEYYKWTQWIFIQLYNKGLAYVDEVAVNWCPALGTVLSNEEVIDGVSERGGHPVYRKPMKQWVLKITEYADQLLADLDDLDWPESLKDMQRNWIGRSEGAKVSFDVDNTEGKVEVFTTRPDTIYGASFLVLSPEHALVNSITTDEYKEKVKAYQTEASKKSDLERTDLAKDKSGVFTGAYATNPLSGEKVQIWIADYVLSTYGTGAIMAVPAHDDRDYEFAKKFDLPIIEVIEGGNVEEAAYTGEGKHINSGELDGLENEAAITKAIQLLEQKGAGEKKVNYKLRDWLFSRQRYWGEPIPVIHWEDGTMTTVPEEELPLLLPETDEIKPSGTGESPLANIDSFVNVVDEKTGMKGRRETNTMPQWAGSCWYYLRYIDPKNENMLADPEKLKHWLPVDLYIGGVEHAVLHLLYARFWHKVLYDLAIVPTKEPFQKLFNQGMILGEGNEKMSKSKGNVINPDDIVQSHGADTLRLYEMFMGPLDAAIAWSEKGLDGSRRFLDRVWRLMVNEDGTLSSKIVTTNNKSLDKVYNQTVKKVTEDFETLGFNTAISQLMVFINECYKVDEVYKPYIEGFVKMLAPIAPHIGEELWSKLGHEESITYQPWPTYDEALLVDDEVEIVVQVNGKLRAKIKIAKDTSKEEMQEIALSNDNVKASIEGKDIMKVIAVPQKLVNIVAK
Kind of assay: Inhibition of Staphylococcus aureus LeuRS expressed in Escherichia coli M15 cells assessed as reduction in ATP consumption.

Assay [4] deals with Escherichia coli. The assay can be described thus: Antibacterial activity against Escherichia coli BW25113 harboring tolC deletion mutant after 18 hrs by broth microdilution method. It is filed as functional, organism-based. Put shortly:
(§1)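 MIC (ug/mL) against single-gene deletion derivatives of the standard laboratory E. coli strain BW25113 lacking multidrug efflux components (ΔacrA, ΔacrB, ΔtolC). The parent BW25113 strain was tested alongside.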

Another assay concerns Staphylococcus aureus. The assay can be described thus: Antibacterial activity against Staphylococcus aureus JE2 after 18 hrs by broth microdilution method. It counts as functional. The settings on record: JE2, 18 h. (Dilution methods test growth across graded concentrations, often in twofold steps.)
The subject of assay [5] is Escherichia coli. Kind of assay: Antibacterial activity against Escherichia coli BW25113 after 18 hrs by broth microdilution method. It counts as functional. Conditions: BW25113, 18 h. In short, it runs like this: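 Standard laboratory E. coli strain BW25113, wild type for efflux; MIC recorded in ug/mL. The same susceptibility testing was also run on BW25113 derivatives deleted for the multidrug efflux components tolC, acrA or acrB.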

For assay [6], the target named is T2, Leucine--tRNA ligase. The assay can be described thus: Binding affinity to Escherichia coli LeuRS by isothermal titration calorimetric calorimetry.
Another assay deals with Enterobacter cloacae. Kind of assay: Antibacterial activity against Enterobacter cloacae clinical isolate after 18 hrs by broth microdilution method. It counts as functional.
For a further assay, the system named is Pseudomonas aeruginosa. The assay can be described thus: Antibacterial activity against Pseudomonas aeruginosa PAO1 after 18 hrs by broth microdilution method. It counts as functional. Conditions: PAO1, 18 h.
The test system of assay [7] is Escherichia coli. Kind of assay: Antibacterial activity against Escherichia coli ATCC 25922 after 18 hrs by broth microdilution method. It is filed as functional. The settings on record: ATCC 25922, 18 h.
In another assay the test system is Klebsiella pneumoniae. The assay can be described thus: Antibacterial activity against Klebsiella pneumoniae clinical isolate after 18 hrs by broth microdilution method. It counts as functional.
The next assay relates to Acinetobacter baumannii. Kind of assay: Antibacterial activity against Acinetobacter spp ATCC 19606 after 18 hrs by broth microdilution method. Conditions: ATCC 19606 = CIP 70.34 = JCM 6841, 18 h. It is filed as functional.
In assay [8] the test system is Escherichia coli. The assay can be described thus: Antibacterial activity against Escherichia coli BW25113 harboring AcrB deletion mutant after 18 hrs by broth microdilution method. It is filed as functional, organism-based. Put shortly: as §1
The target in assay [9] is T2, Leucine--tRNA ligase. The assay can be described thus: Inhibition of Escherichia coli LeuRS expressed in Escherichia coli M15 cells assessed as reduction in ATP consumption.
The subject of assay [10] is Escherichia coli. The assay can be described thus: Antibacterial activity against Escherichia coli BW25113 harboring AcrA deletion mutant after 18 hrs by broth microdilution method. It counts as functional, organism-based. In short, it runs like this: as §1
In assay [11] the target is T1, Leucine--tRNA ligase, cytoplasmic. Kind of assay: Inhibition of human cytoplasmic LeuRS assessed as reduction in protein synthesis measured after 10 mins in presence of [3H]Leu by scintillation counting method.
Assay [12] has as its target T4, Leucyl-tRNA synthetase, putative (Trypanosoma brucei brucei (strain 927/4 GUTat10.1), UniProt Q386D9).
T4 sequence (Q386D9 whole entry): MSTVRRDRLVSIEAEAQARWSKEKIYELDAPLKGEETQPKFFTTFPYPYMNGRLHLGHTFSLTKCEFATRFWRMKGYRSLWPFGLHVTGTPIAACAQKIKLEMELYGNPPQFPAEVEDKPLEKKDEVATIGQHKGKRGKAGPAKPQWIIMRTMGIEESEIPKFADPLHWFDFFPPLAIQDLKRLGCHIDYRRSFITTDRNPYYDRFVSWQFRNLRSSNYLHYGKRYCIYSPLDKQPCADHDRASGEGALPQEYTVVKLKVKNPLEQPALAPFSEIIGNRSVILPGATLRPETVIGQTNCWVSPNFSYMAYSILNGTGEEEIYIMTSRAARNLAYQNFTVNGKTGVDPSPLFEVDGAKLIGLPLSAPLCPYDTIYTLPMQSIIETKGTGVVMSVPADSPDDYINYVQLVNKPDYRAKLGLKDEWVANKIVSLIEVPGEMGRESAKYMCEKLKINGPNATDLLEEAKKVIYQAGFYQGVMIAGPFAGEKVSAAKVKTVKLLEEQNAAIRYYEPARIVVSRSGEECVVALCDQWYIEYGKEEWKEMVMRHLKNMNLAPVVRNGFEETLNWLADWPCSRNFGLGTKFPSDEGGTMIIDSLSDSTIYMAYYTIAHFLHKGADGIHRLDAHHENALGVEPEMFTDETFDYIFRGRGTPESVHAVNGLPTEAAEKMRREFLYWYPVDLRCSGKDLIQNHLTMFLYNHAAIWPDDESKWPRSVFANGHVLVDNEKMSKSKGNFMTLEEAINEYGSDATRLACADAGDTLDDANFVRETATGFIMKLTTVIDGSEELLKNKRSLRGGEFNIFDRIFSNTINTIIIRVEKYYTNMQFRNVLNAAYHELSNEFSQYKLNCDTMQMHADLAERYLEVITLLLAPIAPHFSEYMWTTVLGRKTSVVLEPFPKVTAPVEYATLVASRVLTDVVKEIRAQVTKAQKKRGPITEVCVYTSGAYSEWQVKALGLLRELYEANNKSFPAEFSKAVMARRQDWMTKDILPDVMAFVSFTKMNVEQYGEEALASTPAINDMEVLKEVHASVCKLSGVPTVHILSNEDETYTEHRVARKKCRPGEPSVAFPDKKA
Kind of assay: Inhibition of Trypanosoma brucei LeuRS assessed as reduction in protein synthesis pretreated for 20 mins in presence of [14C]Leu followed by ATP addition measured after 15 mins by scintillation counting method.

≈ marks a conversion by molar mass, not a printed value. Calls of active or inactive are those of the source. The calls are words filed in the database; no cut-off is given here.

T1 sequence (Q9P2J5 whole entry): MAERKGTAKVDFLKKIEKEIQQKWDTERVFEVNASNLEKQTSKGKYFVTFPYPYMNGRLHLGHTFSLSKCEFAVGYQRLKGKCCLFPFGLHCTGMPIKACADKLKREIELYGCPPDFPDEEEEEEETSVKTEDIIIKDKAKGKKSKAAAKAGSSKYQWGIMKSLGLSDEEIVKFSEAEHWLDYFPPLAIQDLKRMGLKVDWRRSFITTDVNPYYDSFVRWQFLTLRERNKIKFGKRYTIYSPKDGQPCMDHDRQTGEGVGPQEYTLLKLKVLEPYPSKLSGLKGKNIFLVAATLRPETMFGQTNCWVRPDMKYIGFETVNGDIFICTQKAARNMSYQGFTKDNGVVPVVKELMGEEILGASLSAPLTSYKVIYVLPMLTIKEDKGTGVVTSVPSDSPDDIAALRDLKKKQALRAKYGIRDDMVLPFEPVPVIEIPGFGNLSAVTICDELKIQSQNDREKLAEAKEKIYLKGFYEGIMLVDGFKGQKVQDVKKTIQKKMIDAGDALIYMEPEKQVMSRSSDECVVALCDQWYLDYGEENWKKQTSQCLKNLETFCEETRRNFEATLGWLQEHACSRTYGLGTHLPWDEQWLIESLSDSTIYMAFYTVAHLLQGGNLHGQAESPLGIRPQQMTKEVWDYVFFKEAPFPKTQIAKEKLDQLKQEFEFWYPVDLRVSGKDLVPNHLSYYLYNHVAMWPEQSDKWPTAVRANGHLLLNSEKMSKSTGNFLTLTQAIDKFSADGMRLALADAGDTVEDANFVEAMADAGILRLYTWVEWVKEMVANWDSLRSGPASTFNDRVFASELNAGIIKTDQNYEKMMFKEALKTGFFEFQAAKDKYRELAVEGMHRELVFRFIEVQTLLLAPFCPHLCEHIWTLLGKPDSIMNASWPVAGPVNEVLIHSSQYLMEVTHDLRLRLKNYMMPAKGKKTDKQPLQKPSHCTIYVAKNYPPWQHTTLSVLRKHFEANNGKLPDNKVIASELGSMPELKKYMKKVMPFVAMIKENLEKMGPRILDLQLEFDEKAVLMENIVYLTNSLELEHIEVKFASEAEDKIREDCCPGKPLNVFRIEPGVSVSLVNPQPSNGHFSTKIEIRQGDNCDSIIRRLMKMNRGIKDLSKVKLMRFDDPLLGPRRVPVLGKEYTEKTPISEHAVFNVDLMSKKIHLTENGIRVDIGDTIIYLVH
T2 sequence (P07813 whole entry): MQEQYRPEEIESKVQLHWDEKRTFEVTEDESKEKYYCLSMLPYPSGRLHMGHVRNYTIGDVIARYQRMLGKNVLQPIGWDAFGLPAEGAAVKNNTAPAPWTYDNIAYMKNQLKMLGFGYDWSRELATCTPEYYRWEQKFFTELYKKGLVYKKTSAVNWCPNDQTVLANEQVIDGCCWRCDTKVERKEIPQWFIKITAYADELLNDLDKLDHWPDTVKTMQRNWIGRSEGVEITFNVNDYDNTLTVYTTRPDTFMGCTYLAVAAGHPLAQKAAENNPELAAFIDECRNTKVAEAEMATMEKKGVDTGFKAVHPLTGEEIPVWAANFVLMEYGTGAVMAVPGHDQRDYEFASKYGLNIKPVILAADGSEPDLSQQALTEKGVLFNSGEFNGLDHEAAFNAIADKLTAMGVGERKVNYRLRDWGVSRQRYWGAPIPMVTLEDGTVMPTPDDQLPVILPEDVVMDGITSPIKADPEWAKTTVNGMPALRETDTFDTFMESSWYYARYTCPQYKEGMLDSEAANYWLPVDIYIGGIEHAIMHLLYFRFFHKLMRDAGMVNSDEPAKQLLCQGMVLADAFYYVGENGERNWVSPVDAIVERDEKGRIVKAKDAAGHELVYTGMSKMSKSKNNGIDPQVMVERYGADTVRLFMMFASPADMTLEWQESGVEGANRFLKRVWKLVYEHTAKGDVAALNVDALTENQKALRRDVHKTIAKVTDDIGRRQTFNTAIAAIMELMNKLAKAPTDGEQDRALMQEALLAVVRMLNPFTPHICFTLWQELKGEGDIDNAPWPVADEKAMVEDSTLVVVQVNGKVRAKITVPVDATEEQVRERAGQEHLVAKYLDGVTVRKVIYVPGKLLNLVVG

In the case of `CC(C)C[C@H](N)C(=O)NS(=O)(=O)c1cccc(-c2ccncc2)c1`, the 50% inhibitory concentration (IC50) in assay [1] turned out to be 1200 nM; at Leucine--tRNA ligase [3], 920 nM. For the same molecule, the Kd at Leucine--tRNA ligase [2] was 10.9 nM.

For the molecule `CC(C)C[C@H](N)C(=O)NS(=O)(=O)c1ccccc1`, the result in the assay with Escherichia coli [4] was Active. For the same molecule, the MIC in the assay on Staphylococcus aureus was > 256 µg/mL; in the assay on Escherichia coli [5], > 128 µg/mL; in the assay on Enterobacter cloacae it was 128 µg/mL (≈ 473 µM); in the assay with Pseudomonas aeruginosa it was 64 µg/mL (≈ 237 µM); with Escherichia coli [7], 8 µg/mL (≈ 29.6 µM); in the assay on Klebsiella pneumoniae it was 64 µg/mL (≈ 237 µM). Besides, in the assay on Acinetobacter baumannii, the minimum inhibitory concentration (MIC) is 64 µg/mL (≈ 237 µM). In assay [1], the 50% inhibitory concentration (IC50) turned out to be 1100 nM. This molecule also displayed a Kd on Leucine--tRNA ligase [6] of 92.9 nM.

As for `CC(C)C[C@H](N)C(=O)NS(=O)(=O)c1ccc2ccccc2c1`, the IC50 in assay [1] was 220 nM. This molecule yielded a Kd on Leucine--tRNA ligase [2] of 64 nM.

Regarding `Cc1cc(-c2cccc(S(=O)(=O)NC(=O)[C@@H](N)CC(C)C)c2)nc(N)n1`, the result with Escherichia coli [4], with Escherichia coli [8] and in the assay with Escherichia coli [10] was Active. For the same molecule, the IC50 in assay [1] came to 160 nM; at Leucine--tRNA ligase [9] it was 41 nM; at Leucine--tRNA ligase [3] it was 4400 nM. At Leucine--tRNA ligase [2], this molecule displayed a Kd of 10 nM.

On to `CC(C)C[C@H](N)C(=O)NS(=O)(=O)c1cccc(NC(=S)NC(=O)COc2ccc(Br)cc2Cl)c1`, for which the concentration for half-maximal inhibition (IC50) in [11] was 4.5 µM; in assay [12], 1100 nM.

In the case of `CC(C)C[C@H](N)C(=O)NS(=O)(=O)c1cccc(-c2cc(-c3ccccc3)nc(N)n2)c1`, the IC50 in assay [1] amounted to 33 nM; on Leucine--tRNA ligase [9], 224 nM; at Leucine--tRNA ligase [3], 3600 nM. On Leucine--tRNA ligase [2], this molecule came in with a Kd of 56 nM.

With `CC(C)C[C@H](N)C(=O)NS(=O)(=O)c1cccc(-c2ccccc2)c1`, the IC50 in [1] amounted to 3400 nM; at Leucine--tRNA ligase [3], 640 nM. On Leucine--tRNA ligase [2], this molecule returned a Kd of 10.2 nM.

Take `Cc1cc(-c2cccc(S(=O)(=O)NC(=O)[C@@H](N)CC(C)C)c2)ncn1`: the results for the concentration for half-maximal inhibition (IC50) (in assay [1]; on Leucine--tRNA ligase [9]; at Leucine--tRNA ligase [3]) were 2000 nM, 47 nM and 2700 nM, respectively. This molecule came in with a dissociation constant (Kd) at Leucine--tRNA ligase [2] of 22 nM.

As to `CC(C)C[C@H](N)C(=O)NS(=O)(=O)c1cccc(-c2ccnc(N)n2)c1`, the results for the IC50 (in assay [1]; at Leucine--tRNA ligase [3]) were 3900 nM and 9200 nM, respectively. Besides, binding on Leucine--tRNA ligase [2] was characterised by a dissociation constant (Kd) of 14.5 nM.

For `CC(C)C[C@H](N)C(=O)NS(=O)(=O)c1cccc(-c2ccnc(N)c2)c1`, the IC50 was 490 nM in assay [1], 14 nM at Leucine--tRNA ligase [9] and 650 nM at Leucine--tRNA ligase [3]. This molecule also showed an equilibrium dissociation constant (Kd) at Leucine--tRNA ligase [2] of 12.8 nM.

Turning to `CC(C)C[C@H](N)C(=O)NS(=O)(=O)c1cccc(-c2cccc(N)n2)c1`, the half-inhibitory concentration (IC50) in assay [1] turned out to be 850 nM; on Leucine--tRNA ligase [9], 23 nM; on Leucine--tRNA ligase [3], 1700 nM. Further, the Kd on Leucine--tRNA ligase [2] worked out at 13.9 nM.
